Measurements from ChEMBL document CHEMBL5346932, “Structure-activity relationships of actively FhuE transported rifabutin derivatives with potent activity against Acinetobacter baumannii” (Eur J Med Chem, 2023).
Values after ≈ are worked out from the molar mass of the structure shown. Active and inactive are the calls of the source. The rule behind the calls is not given here.

Key:
Acinetobacter baumannii [1] = assay: Antibacterial activity against Acinetobacter baumannii HUMC1 cultured in RPMI 1640 medium supplemented with 10% FCS assessed as bacterial growth inhibition incubated for 20 hrs by CLSI based microbroth dilution method; format: functional; conditions: Acinetobacter baumannii
Method in brief: (§1)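 CLSI broth microdilution in RPMI 1640 + 10% FCS in place of CAMHB. Compounds in 2-fold dilution series; inoculum 5×10^5 CFU/mL. Plates held static at 35 °C for 20 h. MIC read visually as the lowest concentration with no visible growth. […] is the reciprocal of this MIC.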

Staphylococcus aureus [2] = assay: Antibacterial activity against Staphylococcus aureus USA300 UAMS-1625 assessed as fold reduction in MIC incubated for 20 hrs by CLSI based microbroth dilution method relative to rifabutin; format: functional
Method in brief: (§2)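 CLSI broth microdilution in CAMHB against S. aureus USA300 UAMS-1625. Compounds in 2-fold dilution series; inoculum 5×10^5 CFU/mL. Incubated without shaking at 35 °C for 20 h. MIC read visually as the lowest concentration preventing visible growth. Fold changes are relative to the rifabutin MIC.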

[3] = Inhibition of transcription in Acinetobacter baumannii HUMC1 using pVT784 as reporter plasmid preincubated for 30 mins followed by reporter plasmid addition and measured after 60 mins by Nano-Glo luciferase assay; format: functional
Method in brief: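 Cell-free transcription/translation used A. baumannii HUMC1 extract at 1.2 mg/mL, with extract from 2xYT+P culture after a run-off step and dialysis at pH 8.2. Compound was preincubated with extract for 30 min on ice. Reporter plasmid (0.5 nM) was then added and luminescence read after 60 min at 25 °C. Compounds were tested at 8 to 0.002 mg/L in triplicate. IC50 was fit from no-compound-normalized signal.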

Acinetobacter baumannii [4] = assay: Antibacterial activity against Acinetobacter baumannii HUMC1 cultured in iron-limited RPMI medium supplemented with 10% FCS assessed as inverse MIC incubated for 20 hrs by CLSI based microbroth dilution method; format: functional; method in brief: as §1
[5] = Drug accumulation in Acinetobacter baumannii HUMC1 cultured in iron-limited RPMI medium supplemented with 10% FCS measured per 5 ml of culture medium at 0.05 uM incubated for 10 mins by LC-MS/MS analysis; format: ADME
Method in brief: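 5 mL of suspension was dosed from DMSO stocks (0.002–5 mM) and shaken at 150 rpm for 10 min at 37 °C. Cells were pelleted, washed, and lysed (sucrose/EDTA). LC-MS/MS MRM quantitation used caffeine-normalized standard curves in spiked lysate. Reported as amount per 5 mL; n≥2 independent replicates.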

Staphylococcus aureus [6] = assay: Antibacterial activity against Staphylococcus aureus USA300 UAMS-1625 assessed as bacterial growth inhibition incubated for 20 hrs by CLSI based microbroth dilution method; format: functional; method in brief: as §2
Acinetobacter baumannii [7] = assay: Antibacterial activity against Acinetobacter baumannii HUMC1 harboring FhuE deletion mutant assessed as bacterial growth inhibition incubated for 20 hrs by CLSI based microbroth dilution method; format: functional
Method in brief: (§3)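 Microbroth dilution per CLSI in RPMI 1640 + 10% FCS (in place of CAMHB). Compounds as 2-fold serial dilutions; inoculum 5×10^5 CFU/mL of previously described HUMC1-derived mutant strains. Incubated static at 35 °C for 20 h. MIC read visually as lowest concentration preventing visible growth.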

Acinetobacter baumannii [8] = assay: Antibacterial activity against Acinetobacter baumannii HUMC1 harboring RpoB H535Q mutant assessed as bacterial growth inhibition incubated for 20 hrs by CLSI based microbroth dilution method; format: functional; method in brief: as §3
Acinetobacter baumannii [9] = assay: Antibacterial activity against Acinetobacter baumannii HUMC1 harboring RpoB H535C mutant assessed as bacterial growth inhibition incubated for 20 hrs by CLSI based microbroth dilution method; format: functional; method in brief: as §3
Acinetobacter baumannii [10] = assay: Antibacterial activity against Acinetobacter baumannii HUMC1 harboring RpoB H535Q mutant assessed as fold reduction in MIC incubated for 20 hrs by CLSI based microbroth dilution method relative to rifabutin; format: functional
Acinetobacter baumannii [11] = assay: Antibacterial activity against Acinetobacter baumannii HUMC1 harboring RpoB H535C mutant assessed as fold reduction in MIC incubated for 20 hrs by CLSI based microbroth dilution method relative to rifabutin; format: functional
Staphylococcus aureus [12] = assay: Antibacterial activity against Staphylococcus aureus USA300 UAMS-1625 assessed as fold increase in MIC incubated for 20 hrs by CLSI based microbroth dilution method relative to rifabutin; format: functional; method in brief: as §2

SMILES | MIC (Acinetobacter baumannii [1]; HUMC1, 20 h, read-out: MIC) | fold change (FC) (Staphylococcus aureus [2]) | IC50 [3] | 1/MIC (Acinetobacter baumannii [4]) | MIC (Acinetobacter baumannii [7]) | also measured
CO[C@H]1/C=C/O[C@@]2(C)Oc3c(C)c(O)c4c(c3C2=O)C2=NC3(CCN(C5CCCC5)CC3)NC2=C(NC(=O)/C(C)=C\C=C\[C@H](C)[C@H](O)[C@@H](C)[C@@H](O)[C@@H](C)[C@H](OC(C)=O)[C@@H]1C)C4=O (stereo in doubt; form 1) | ≤ 0.002 µg/mL | 2 |  |  |  | 
CO[C@H]1/C=C/O[C@@]2(C)Oc3c(C)c(O)c4c(O)c(c(/C=N/N5CCN(C)CC5)c(O)c4c3C2=O)NC(=O)/C(C)=C\C=C\[C@H](C)[C@H](O)[C@@H](C)[C@@H](O)[C@@H](C)[C@H](OC(C)=O)[C@@H]1C [RIFAMPIN] |  |  | 0.07 µg/mL (≈ 0.0851 µM) | 0.25 L/mg |  | MIC (Acinetobacter baumannii [1]; HUMC1, read-out: MIC): 4 µg/mL (≈ 4.86 µM); Drug uptake ([5]; BLD = below limit of detection): Bld
CO[C@H]1/C=C/O[C@@]2(C)Oc3c(C)c(O)c4c(c3C2=O)C2=NC3(CCN(CC5CC5)CC3)NC2=C(NC(=O)/C(C)=C\C=C\[C@H](C)[C@H](O)[C@@H](C)[C@@H](O)[C@@H](C)[C@H](OC(C)=O)[C@@H]1C)C4=O | 0.001 µg/mL (≈ 0.00118 µM) |  |  |  | 0.5 µg/mL (≈ 0.592 µM) | Activity (Staphylococcus aureus [6]): Active
CO[C@H]1/C=C/O[C@@]2(C)Oc3c(C)c(O)c4c(c3C2=O)C2=NC3(CCN(C5CC5)CC3)NC2=C(NC(=O)/C(C)=C\C=C\[C@H](C)[C@H](O)[C@@H](C)[C@@H](O)[C@@H](C)[C@H](OC(C)=O)[C@@H]1C)C4=O (stereo in doubt; form 1) | ≤ 0.002 µg/mL | 2 | 0.12 µg/mL (≈ 0.144 µM) | 1000 L/mg | 0.5 µg/mL (≈ 0.602 µM) | MIC (Acinetobacter baumannii [8]): 0.004 µg/mL (≈ 0.00481 µM); MIC (Acinetobacter baumannii [9]): 0.004 µg/mL (≈ 0.00481 µM); fold change (FC) (Acinetobacter baumannii [10]): 2; fold change (FC) (Acinetobacter baumannii [11]): 2; Drug uptake [5]: 24.66 pmol
CCC(C)(C)N1CCC2(CC1)N=C1C(=C3NC(=O)/C(C)=C\C=C\[C@H](C)[C@H](O)[C@@H](C)[C@@H](O)[C@@H](C)[C@H](OC(C)=O)[C@H](C)[C@@H](OC)/C=C/O[C@@]4(C)Oc5c(C)c(O)c(c1c5C4=O)C3=O)N2 | 0.008 µg/mL (≈ 0.00929 µM) | 2 |  |  |  | 
CO[C@H]1/C=C/O[C@@]2(C)Oc3c(C)c(O)c4c(c3C2=O)C2=NC3(CCN(C(C)(C)C)CC3)NC2=C(NC(=O)/C(C)=C\C=C\[C@H](C)[C@H](O)[C@@H](C)[C@@H](O)[C@@H](C)[C@H](OC(C)=O)[C@@H]1C)C4=O | 0.002 µg/mL (≈ 0.00236 µM) |  | 0.06 µg/mL (≈ 0.0708 µM) | 500 L/mg | 0.5 µg/mL (≈ 0.59 µM) | Activity (Staphylococcus aureus [6]): Active; Drug uptake [5]: 32.73 pmol
CCN1CCC2(CC1)N=C1C(=C3NC(=O)/C(C)=C\C=C\[C@H](C)[C@H](O)[C@@H](C)[C@@H](O)[C@@H](C)[C@H](OC(C)=O)[C@H](C)[C@@H](OC)/C=C/O[C@@]4(C)Oc5c(C)c(O)c(c1c5C4=O)C3=O)N2 | 0.004 µg/mL (≈ 0.00488 µM) | 2 |  |  |  | 
CO[C@H]1/C=C/O[C@@]2(C)Oc3c(C)c(O)c4c(c3C2=O)C2=NC3(CCN(C(C)C)CC3)NC2=C(NC(=O)/C(C)=C\C=C\[C@H](C)[C@H](O)[C@@H](C)[C@@H](O)[C@@H](C)[C@H](OC(C)=O)[C@@H]1C)C4=O | 0.002 µg/mL (≈ 0.0024 µM) | 2 |  |  | 0.5 µg/mL (≈ 0.6 µM) | 
CCCN1CCC2(CC1)N=C1C(=C3NC(=O)/C(C)=C\C=C\[C@H](C)[C@H](O)[C@@H](C)[C@@H](O)[C@@H](C)[C@H](OC(C)=O)[C@H](C)[C@@H](OC)/C=C/O[C@@]4(C)Oc5c(C)c(O)c(c1c5C4=O)C3=O)N2 | 0.004 µg/mL (≈ 0.0048 µM) |  |  |  | 0.5 µg/mL (≈ 0.6 µM) | Activity (Staphylococcus aureus [6]): Active
CO[C@H]1/C=C/O[C@@]2(C)Oc3c(C)c(O)c4c(c3C2=O)C2=NC3(CCN(C)CC3)NC2=C(NC(=O)/C(C)=C\C=C\[C@H](C)[C@H](O)[C@@H](C)[C@@H](O)[C@@H](C)[C@H](OC(C)=O)[C@@H]1C)C4=O | 0.016 µg/mL (≈ 0.0199 µM) | 2 |  |  |  | 
CO[C@H]1/C=C/O[C@@]2(C)Oc3c(C)c(O)c4c(c3C2=O)C2=NC3(CCN(CC5CCCC5)CC3)NC2=C(NC(=O)/C(C)=C\C=C\[C@H](C)[C@H](O)[C@@H](C)[C@@H](O)[C@@H](C)[C@H](OC(C)=O)[C@@H]1C)C4=O | 0.016 µg/mL (≈ 0.0183 µM) |  |  |  |  | fold change (FC) (Staphylococcus aureus [12]): 2
CO[C@H]1/C=C/O[C@@]2(C)Oc3c(C)c(O)c4c(c3C2=O)C2=NC3(CCN(c5ccccc5)CC3)NC2=C(NC(=O)/C(C)=C\C=C\[C@H](C)[C@H](O)[C@@H](C)[C@@H](O)[C@@H](C)[C@H](OC(C)=O)[C@@H]1C)C4=O | 0.125 µg/mL (≈ 0.144 µM) |  |  |  |  | fold change (FC) (Staphylococcus aureus [12]): 2
CO[C@H]1/C=C/O[C@@]2(C)Oc3c(C)c(O)c4c(c3C2=O)C2=NC3(CCN(CCC(C)(C)C)CC3)NC2=C(NC(=O)/C(C)=C\C=C\[C@H](C)[C@H](O)[C@@H](C)[C@@H](O)[C@@H](C)[C@H](OC(C)=O)[C@@H]1C)C4=O | 0.06 µg/mL (≈ 0.0686 µM) | 2 | 0.17 µg/mL (≈ 0.194 µM) | 16.67 L/mg | 0.5 µg/mL (≈ 0.571 µM) | MIC (Acinetobacter baumannii [8]): 1 µg/mL (≈ 1.14 µM); MIC (Acinetobacter baumannii [9]): 1 µg/mL (≈ 1.14 µM); Drug uptake [5]: 9.55 pmol
CO[C@H]1/C=C/O[C@@]2(C)Oc3c(C)c(O)c4c(c3C2=O)C2=NC3(CCNCC3)NC2=C(NC(=O)/C(C)=C\C=C\[C@H](C)[C@H](O)[C@@H](C)[C@@H](O)[C@@H](C)[C@H](OC(C)=O)[C@@H]1C)C4=O | 0.25 µg/mL (≈ 0.316 µM) |  | 0.05 µg/mL (≈ 0.0632 µM) | 4 L/mg | 0.5 µg/mL (≈ 0.632 µM) | fold change (FC) (Staphylococcus aureus [12]): 2; MIC (Acinetobacter baumannii [8]): 1 µg/mL (≈ 1.26 µM); MIC (Acinetobacter baumannii [9]): 1 µg/mL (≈ 1.26 µM); Drug uptake [5]: 0.47 pmol
CO[C@H]1/C=C/O[C@@]2(C)Oc3c(C)c(O)c4c(c3C2=O)C2=NC3(CCN(C5CCCCC5)CC3)NC2=C(NC(=O)/C(C)=C\C=C\[C@H](C)[C@H](O)[C@@H](C)[C@@H](O)[C@@H](C)[C@H](OC(C)=O)[C@@H]1C)C4=O | 0.016 µg/mL (≈ 0.0183 µM) |  |  |  |  | fold change (FC) (Staphylococcus aureus [12]): 2
